PubChem BioAssay
Calls of active or inactive are those of the source.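 The calls were made as follows, unless noted: active = fluorescence slope higher than the sample average by over 3 SD (cut at about -0.22 in these data, passing the limit was not always enough); inactive = the rest.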

How the values were obtained:
[1] = inhibitors of TNFa-induced NFkB p65 translocation, primary screen, imaging, HUVEC, MLSMR starter and 10KST1 sets (AID 438;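 active = inhibition above 20% together with a positive visual image hit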;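 also: compound added about 3h40 before a 20 min TNFalpha stimulation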;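 as to inhibition: signal is the nuclear over cytoplasmic p65 intensity ratio per well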); settings: HUVEC TNFa-induced p65 nuclear translocation; cell count: measured here: nuclei count (cytotoxicity indicator), at 2.08 µM; inhibition: at 2 µM, stronger effect = higher value, 0% TNFa-plus-vehicle, 100% no-TNFa wells
[2] = inhibitors of mutant huntingtin aggregation, primary screen, imaging, exon1htt(103Q)mCFP cells, high-content imaging (AID 483;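 active = visual image review flags a hit and inhibition of aggregation exceeds 20%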;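 also: compound exposure lasted 3 days before fixation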;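 as to nuclei count: percent of the per-plate median nuclei count of sample wells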); settings: exon1htt(103Q)mCFP cell line, aggregate imaging, at 2 µM; inhibition of aggregation: stronger effect = higher value; nuclei count: measured here: cell count, toxicity
[3] = inhibitors of E-selectin induction by TNFa, primary screen, imaging, HUVEC, immunofluorescence, MLSMR starter and 10KST1 sets (AID 487;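 active = visually confirmed hit in the image check and inhibition above 20%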;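 as to inhibition: signal is fraction of cell area covered by stained E-selectin grains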;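 as to nuclei count: 100% = median nuclei count of all wells on the same plate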); settings: HUVEC TNFalpha-induced E-selectin immunofluorescence imaging, at 2 µM; inhibition: stronger effect = higher value; nuclei count: measured here: cell number, toxicity
[4] = target: Voltage-gated potassium channel subunit beta-2 (Rattus norvegicus) (UniProt P62483); test: KvBeta enzyme negative modulators, primary screen, biochemical, NADPH fluorescence (AID 622); settings: recombinant KvBeta, 4-cyanobenzaldehyde reduction, at 10 µM, stronger effect = higher value;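 also: slope of raw intensity against log time taken from 70 to 1610 s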
Sequence of Voltage-gated potassium channel subunit beta-2 (Rattus norvegicus) (P62483 whole entry, looked up): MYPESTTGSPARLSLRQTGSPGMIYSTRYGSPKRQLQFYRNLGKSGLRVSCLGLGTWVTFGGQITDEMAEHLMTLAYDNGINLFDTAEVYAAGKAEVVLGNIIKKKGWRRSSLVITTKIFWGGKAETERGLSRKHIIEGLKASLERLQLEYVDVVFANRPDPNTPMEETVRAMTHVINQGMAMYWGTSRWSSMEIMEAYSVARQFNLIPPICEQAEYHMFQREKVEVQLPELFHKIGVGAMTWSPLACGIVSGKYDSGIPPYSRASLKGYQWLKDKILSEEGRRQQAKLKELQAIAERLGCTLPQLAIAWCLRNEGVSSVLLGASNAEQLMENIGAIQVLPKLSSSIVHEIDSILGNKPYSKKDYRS

[5] = target: Voltage-gated potassium channel subunit beta-2 (Rattus norvegicus) (UniProt P62483); test: KvBeta positive modulators, primary screen, biochemical, NADPH fluorescence (AID 623;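 active = NADPH fluorescence slope more negative than the mean of all samples by about 3 SD, 99.7% confidence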;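 also: fluorescence intensity change per second fitted from 20 to 320 s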); settings: Recombinant KvBeta, NADPH fluorescence decrease slope, 10 min; at 10 µM; stronger effect = lower value
[6] = target: Muscarinic acetylcholine receptor M4 (Homo sapiens) (UniProt P08173); test: compounds altering M4/GIRK thallium flux, either direction, primary screen, M4 allosteric agonist project, cell-based, HEK293 M4/GIRK, BTC-AM (AID 625;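 active = fluorescence slope after compound addition differing from the mean of all tested samples at 99.7% confidence, mostly higher but some lower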;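 also: thallium influx through GIRK channels coupled to M4 in HEK293 cells with BTC-AM dye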); settings: at 10 µM, actives lie on both sides
Sequence of Muscarinic acetylcholine receptor M4 (Homo sapiens) (P08173 whole entry, looked up): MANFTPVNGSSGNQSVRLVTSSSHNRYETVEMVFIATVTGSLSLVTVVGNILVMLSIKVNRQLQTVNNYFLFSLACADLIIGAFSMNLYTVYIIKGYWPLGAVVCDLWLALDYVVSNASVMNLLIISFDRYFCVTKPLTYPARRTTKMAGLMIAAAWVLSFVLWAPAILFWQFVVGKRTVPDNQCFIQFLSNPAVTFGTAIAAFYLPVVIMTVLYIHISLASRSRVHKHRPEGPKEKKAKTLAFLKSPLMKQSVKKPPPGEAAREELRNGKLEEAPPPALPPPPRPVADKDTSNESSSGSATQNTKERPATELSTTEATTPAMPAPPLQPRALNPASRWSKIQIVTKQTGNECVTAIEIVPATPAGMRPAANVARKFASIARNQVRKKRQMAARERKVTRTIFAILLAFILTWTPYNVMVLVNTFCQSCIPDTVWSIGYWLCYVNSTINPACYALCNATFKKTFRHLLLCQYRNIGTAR
In short: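 Material: M4/GIRK1/GIRK2 stable HEK293 cell line. Medium: pH 7.3 thallium assay buffer. Dosing: single compound concentration, 10 µM final. Schedule: 1 h dye loading, 2 min kinetic read. Measured by: kinetic fluorescence with BTC-AM dye. Read-out: post-addition slope, 15–24 s, of baseline-normalized fluorescence. Benchmarks: carbachol and DMSO controls.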

[7] = inhibitors of Sendai virus-induced IRF3 signaling, primary screen, TLR/RLR signaling modifier project, cell-based, Sendai virus stimulus, luciferase, 10K MLSCN set (AID 602276;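 active = inhibition at or above 50% at 10 µM; inactive = inhibition below 50%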;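 also: firefly luciferase from ISG56 promoter only with Renilla not read in this screen; 0% = Sendai virus plus DMSO and 100% = medium plus DMSO without virus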); settings: HEK293 RL24 IRF3 luciferase reporter, at 10 µM, stronger effect = higher value
[8] = inhibitors of poly I:C-induced TLR3 signaling, primary screen, cell-based, poly I:C stimulus, luciferase, 10K MLSCN set (AID 602277;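 active = inhibition of the reporter signal at or above 50%; inactive = inhibition below 50%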); settings: HEK293-TLR3 RL24 IRF3 luciferase reporter, at 10 µM, stronger effect = higher value

Row | SMILES | cell count [1] | inhibition [1] | inhibition of aggregation [2] | nuclei count [2] | inhibition [3] | nuclei count [3] | fluorescence slope [4] | NADPH fluorescence slope [5] | fluorescence slope [6] | inhibition [7] | inhibition [8]
1 | CCOC(=O)C1CCN(Cc2ccc(C(=O)OC)cc2)CC1 | 462 | -4.3% (inactive) | -0.6% (inactive) | 97% | 4.3% (inactive) | 85.6% | -0.595 (inactive) | -4.2e-05 (inactive) | 0.0043 (inactive) | 0.779% (inactive) | 12.5% (inactive)
2 | O=C(O)c1[nH]nc2c1COc1ccccc1-2 | 308 | 13.1% (inactive) | -9.9% (inactive) | 97% | 14.8% (inactive) | 102% | -0.551 (inactive) | -0.000118 (inactive) | 0.00437 (inactive) | 14.5% (inactive) | 22.3% (inactive)
3 | O=C(O)C1CC(=O)N(c2ccc(OCc3c(F)cccc3Cl)cc2)C1 (centres undefined) | 571 | -18.3% (inactive) | -13% (inactive) | 100% | -18.6% (inactive) | 116% | -0.568 (inactive) | -2.6e-05 (inactive) | 0.0057 (inactive) | 4.5% (inactive) | 17.3% (inactive)
4 | Cc1ccccc1S(=O)(=O)Cc1ccc(C(=O)NCc2cccnc2)o1 | 596 | -2.3% (inactive) | 9% (inactive) | 105% | 9.8% (inactive) | 112% | -0.546 (inactive) | 4e-05 (inactive) | 0.00552 (inactive) | 16.7% (inactive) | 19.4% (inactive)
5 | O=C(CN1CCN(C(=O)c2ccccc2)CC1)Nc1ncc(Br)cc1Br | 622 | 7.6% (inactive) | -6.8% (inactive) | 95.9% | 2.6% (inactive) | 99.9% | -0.45 (inactive) | 3.1e-05 (inactive) | 0.00598 (inactive) | -7.57% (inactive) | 5.71% (inactive)
6 | CCOC(=O)c1cnc(-n2nc(C)cc2C)nc1Nc1cccc(C(C)=O)c1 | 634 | -25.9% (inactive) | -14% (inactive) | 104% | 15.1% (inactive) | 111% | -0.567 (inactive) | -1.4e-05 (inactive) | 0.00544 (inactive) | -13.6% (inactive) | -13% (inactive)
7 | CC1=C(C#N)C(=O)NC(C)(C)C1 | 410 | 4.1% (inactive) | -3.7% (inactive) | 100% | 6.4% (inactive) | 109% | -0.413 (inactive) | 1.8e-05 (inactive) | 0.00867 (inactive) | 13.9% (inactive) | 21.4% (inactive)
8 | Cc1cc(OC(=O)N2CCOCC2)cc(C)c1Cl | 309 | -12.3% (inactive) | -22.3% (inactive) | 114% | -50% (inactive) | 130% | -0.444 (inactive) | 5.1e-05 (inactive) | 0.00877 (inactive) | -13.8% (inactive) | 99.2% (active)
9 | COc1cccc(CNc2cccc3cccnc23)c1O | 477 | 5% (inactive) | 19.2% (inactive) | 79.7% | -165% (inactive) | 122% | -0.564 (inactive) | -7.6e-05 (inactive) | 0.00309 (inactive) | 13% (inactive) | 8.77% (inactive)
10 | O=C(O)CCCC(=O)Nc1ccc(Br)cc1C(=O)O | 398 | 3.8% (inactive) | -5.6% (inactive) | 108% | 12.5% (inactive) | 103% | -0.57 (inactive) | 2.4e-05 (inactive) | 0.00576 (inactive) | 16.9% (inactive) | 20.6% (inactive)
11 | CCOC(=O)COc1ccc(S(=O)(=O)Nc2ccc3c(c2)OCO3)cc1 | 408 | 9.5% (inactive) | 3.4% (inactive) | 98.2% | -137% (inactive) | 115% | -0.588 (inactive) | -0.000101 (inactive) | 0.00399 (inactive) | 12.4% (inactive) | 19.9% (inactive)
12 | Cc1ccc(OCC(=O)NCCN2CCCC2)cc1 | 424 | 0% (inactive) | 5% (inactive) | 101% | -65.5% (inactive) | 102% | -0.404 (inactive) | -0.000132 (inactive) | 0.00568 (inactive) | 15.6% (inactive) | 28% (inactive)
13 | COC(=O)c1sc(NC(=O)c2ccoc2C)nc1C | 554 | -7.5% (inactive) | 8.8% (inactive) | 94.1% | 15.5% (inactive) | 98% | -0.557 (inactive) | 8.6e-06 (inactive) | 0.00464 (inactive) | -18.1% (inactive) | -76.5% (inactive)
14 | CCOC(=O)CSc1nc2ccccc2c(=O)n1NC(=O)c1ccccc1 | 472 | -5.7% (inactive) | -2% (inactive) | 119% | 10.7% (inactive) | 92.2% | -0.445 (inactive) | 3.6e-06 (inactive) | 0.00551 (inactive) | 1.47% (inactive) | -19.8% (inactive)
